Data published in the EternaBench riboswitch data.

Columns and labels:
[1] = test system: MS2 coat protein; experiment: apparent Kd, MS2 coat protein; higher = weaker binding; RNA-MaP array
Outline: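 Designs measured on fewer than 10 clusters were excluded from the data. The rest were RNAs transcribed from sequenced DNA templates on an Illumina sequencing chip and incubated at room temperature, with or without input ligand, with fluorescently labeled MS2 coat protein at 1.5 nM to 3 μM for 0.8–1.5 h at the lowest to 10–20 min at the highest concentrations. Apparent Kd is the median of the per-cluster binding-curve fits.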

[2] = test system: MS2 coat protein; experiment: apparent Kd, MS2 coat protein; higher = weaker binding; RNA-MaP array; FMN 200 µM where present
Outline: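 Designs were transcribed by stalled E. coli RNA polymerase on Illumina sequencing-chip clusters. They were titrated with SNAP-549-labelled MS2 coat protein from 0.7 or 1.5 nM, doubling to 3 µM, in 100 mM Tris-HCl pH 7.5, 80 mM KCl, 4 mM MgCl2, BSA, DTT, yeast tRNA and Tween-20, without and then with constant ligand. The apparent Kd is the median of filtered per-cluster fits after normalisation of green signal to red-channel RNA signal and control-cluster median Fmax.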

[3] = designed as: ON switch for flavin mononucleotide, no ligand
[4] = ligand present: flavin mononucleotide, designed as: ON switch for flavin mononucleotide
[5] = designed as: OFF switch for flavin mononucleotide, no ligand
[6] = ligand present: flavin mononucleotide, designed as: OFF switch for flavin mononucleotide

Sequence	apparent Kd [2, 5] [nM]	apparent Kd [2, 6] [nM]	other results
AUAUCAGGGUAGAAGGCAGCAUCAACAUGAGGAUCACCCAUGUAUAGGCACGUAGCCGCACGUGCUGAGGAUAUACGUUAUAAU			apparent Kd [1, 3]: 16.4 nM; apparent Kd [1, 4]: 6.41 nM
AUCAUGUAAGGAUAUGCCGAACCUGUUUUGUCGCGGUUAAAGCAGAAGGUACAUGAGGAUCACCCAUGUUAAAU			apparent Kd [1, 5]: 56.2 nM; apparent Kd [1, 6]: 54.4 nM
UUUGGGUCAGGAUAUUGUUAGUUUAGUUGUUUGUAUUAGUUCGAGAAGGGACAUGAGGAUCACCCAUGUGGUAA	94.9	69.9	
UUUGUCUGUGUGAGGAUAUACUUUGUUUGGUCGUUGUAGAAGGCACAUGAGGAUCACCCAUGUAGUUUGUUGUG	20.4	22.9	
UUUGUUUAUGUGAGGAUAUACUGUUUGUUUUGUUUGUAGAAGGUACAUGAGGAUCACCCAUGUUUUGUAUUUAU	21.5	18.8	
UUUGUUUGCGGAGGAUAUAUAAGUGGAUCACCCAUAGAAGGCCGACAUGAGGAUCACCCAUGUUAGACAUGAGGAUCACCCAUG	102	140	
UUUUAACAUGAGGAUCACCCAUGUCGUUCAAAUCAAGGAUAUCAGACGUGUACACACGCCUGAGAAGGUGAAGCUC			apparent Kd [2, 3]: 51.1 nM; apparent Kd [2, 4]: 132 nM
UUUUAACAUGAGGAUCACCCAUGUGAGGAUAUCGAAAUUUAUAUUAAUAUUAAUUAAUCGAGAAGGCACAUUUU	106	113	
UUUUAACAUGAGGAUCACCCAUGUGAGGAUAUCGAAAUUUAUAUUAAUAUUAAUUAUACGAGAAGGCACAUUUU	83.6	82.8	
UUUUAACAUGAGGAUCACCCAUGUGAGGAUAUCGAAAUUUAUAUUAAUAUUAAUUUUUCGAGAAGGCACAUUUU	132	150	
UUUUAACAUGAGGAUCACCCAUGUGAGGAUAUCGAAAUUUAUAUUAAUAUUAUUUAUACGAGAAGGCACAUUUU	63.2	73.4	
UUUUAACAUGAGGAUCACCCAUGUGAGGAUAUCGAAAUUUAUAUUUAUAUUAAUUAUUCGAGAAGGCACAUUUU	163	133	
UUUUAACAUGAGGAUCACCCAUGUGAGGAUAUCGAAAUUUAUAUUUAUAUUUAUAAUACGAGAAGGCACAUUUU	80.3	93.6	
UUUUACAUAGGAUAUAGUCUUUUUUACAUGAGGAUCACCCAUGUCUCUCUUUUUUUUUUUCUAGAAGGAUGUUUUU	42.9	30.9	
UUUUACCUAGGAUAUACAUUUUUUUUAUUAUUUUCAUUAUAACAUGAGGAUCACCCAUGUAGAAGGAGGAUUUU	28.4	33.6	
UUUUACUGAGGAUAUACAUUUUUUUAUUUAUUUAUAAUAUUACAUGAGGAUCACCCAUGUAGAAGGCAGAUUUU	27.4	24.4	
UUUUAGGCAGGAUAUACAUUUUUUUUAUUAUCCUCAUUAUUACAUGAGGAUCACCCAUGUAGAAGGGCCAUUUU	48.1	50.2	
UUUUAGUCAGGAUAUACAUGAGGAUCACCCAUGUAAAAUUUUAAUUUAAUUUUAAGGUGUAGAAGGGACAAUUC	48	38.6	
UUUUAGUCAGGAUAUCGUUAAUUUAAUUGUUUGUAUUAGUUCGAGAAGGGACAUGAGGAUCACCCAUGUACUUU	23.7	24.5	
UUUUCUUUUGUGAGGAUAUACUUGUUUUUUUUUUUGUAGAAGGCACAUGAGGAUCACCCAUGUUUUCUUUCCUG	17	19.8	
UUUUUAUUUGAAGGAUAUACUUAACAUGAGGAUCACCCAUGUGGUGUUGUGAGUGAGUGAGUUUAGUAGAAGGUCAAUUCUUUU	401	696	
UUUUUGUCAGGAUAUCGUGCAUACAACGAAAGUUCUAUGUGCGAGAAGGGACAUGAGGAUCACCCAUGUUACGG	109	371	
UUUUUGUGAGGAUAUGCGUAGUAGAACAAUAGUACUACUACGUAGAAGGCACAUGAGGAUCACCCAUGUUCCUC	37.8	254	
UUUUUGUGAGGAUAUUAGUAGUAAAUAAAUAAAAUUACUACUGAGAAGGCACAUGAGGAUCACCCAUGUUCCUC	33.6	254	
UUUUUUCCUCAUGUACAUGAGGAACAUGAGGAUCACCCAUGUAGAAGGAUUUCCCUUAAAUUAAGAUAGGAUAUACAUAUUUUU	88.2	61.6	
UUUUUUUUAGUAAGGAUAUGAUGCAGGAAACUGCGUCAGAAGGUACAUGAGGAUCACCCAUGUUAAUUUUUUUU	17.2	22.4	
UUUUUUUUUAGAGGAUAUAUUGUGUGUUAUAUAAUAGAAGGCUAAACAUGUGACAUACACAUGAGGAUCACCCAUGUUUUGUUU			apparent Kd [2, 3]: 31.6 nM; apparent Kd [2, 4]: 27 nM
